Results taken from ChEMBL document CHEMBL5370586 (J Nat Prod, 2023).
The source made the active and inactive calls. The calls are words filed in the database; no cut-off is given here.

Experiments:
[1] = test system: PWR-1E; experiment: Induction of cell death in human PWR-1E cells assessed as reduction in nucleus circularity at 1 to 10 uM incubated for 72 hrs by Hoechst 33342 staining based high-content fluorescence microscopy; format: toxicity; details: dose 1-10 µM
[2] = test system: LNCaP; experiment: Antiproliferative activity against human LNCap cells assessed as reduction in cell viability incubated for 72 hrs in presence of 10% FBS by MTT assay; format: functional, cell-based
Procedure, shortened: (§1)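 Cells left to adhere 24 h, then exposed to CBD (0–100 μM) for 72 h in medium with 10% FBS. MTT incubation 3 h at 37 °C, DMSO solubilisation, A570. Viability relative to vehicle; IC50 from nonlinear regression; at least three independent experiments.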

[3] = test system: PC-3; experiment: Antiproliferative activity against human PC-3 cells assessed as reduction in cell viability incubated for 72 hrs in presence of LPI by MTT assay; format: functional, cell-based
Procedure, shortened: (§2)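 DU145 or PC-3 cells pretreated 1 h with SR141716 (CB1 antagonist), SR144528 (CB2 antagonist), capsazepine (TRPV1 antagonist) or LPI (GPR55 agonist), then given CBD for 72 h. MTT read-out as % of vehicle. Compared with CBD alone by t-test; at least three independent experiments.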

[4] = test system: DU-145; experiment: Antiproliferative activity against human DU-145 cells assessed as reduction in cell count at IC50 concentration incubated for 48 hrs by flow cytometry analysis; format: functional, cell-based
Procedure, shortened: (§3)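 Six-well seeding at 4 × 10^4 (DU145) or 3 × 10^4 (PC-3) cells per well; CBD for 48 h. Supernatant and trypsinised adherent cells pooled and resuspended in ice-cold PBS. Cells counted by flow cytometry with forward/side scatter gating; at least three independent experiments.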

[5] = test system: PC-3; experiment: Induction of cell cycle arrest in human PC-3 cells assessed as arrest in G2/M phase by measuring reduction in CDK1 protein expression at IC50 concentration incubated for 48 hrs by Western blotting analysis; format: functional, cell-based
Procedure, shortened: (§4)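 DU145 or PC-3 cells seeded at 5 × 10^4 per well and given CBD for 48 h. Lysed in ice-cold RIPA with protease/phosphatase inhibitor; 40 μg protein per lane, SDS-PAGE, PVDF transfer, milk block. Primary antibodies overnight at 4 °C, then HRP secondary 1 h at room temperature, chemiluminescence. Densitometry normalised to loading control, then to vehicle; at least three experiments.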

[6] = test system: PC-3; experiment: Induction of apoptosis in human PC-3 cells assessed as late apoptotic cells at 1 to 10 uM incubated for 72 hrs by YO-PRO and propidium iodide staining based high content imaging fluorescence microscopic analysis; format: functional, cell-based; details: dose 1-10 µM
Procedure, shortened: (§5)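 DU145 or PC-3 cells seeded at 2 × 10^3 per well and given CBD at 1, 5 or 10 μM with serum for 72 h; staurosporine as positive control. Stained 30 min with Hoechst 33342 (1:5000), YO-PRO-1 (1:1000) and PI (1:1000). High-content imaging with a 63× water objective. Hoechst gave confluency, nucleus area and circularity; YO-PRO/PI gave healthy, early and late apoptotic fractions.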

[7] = test system: PC-3; experiment: Antiproliferative activity against human PC-3 cells assessed as reduction in cell confluency at 10 uM measured after 72 hrs by Hoechst 33342 staining based high content imaging fluorescence microscopic analysis; format: functional; procedure, shortened: as §5
[8] = test system: DU-145; experiment: Induction of cell cycle arrest in human DU-145 cells assessed as arrest in G1/S phase by measuring reduction in CDK2 protein expression at IC50 concentration incubated for 48 hrs by Western blotting analysis; format: functional, cell-based; procedure, shortened: as §4
[9] = test system: PC-3; experiment: Induction of cell death in human PC-3 cells assessed as reduction in cell nucleus area at 1 to 10 uM measured after 72 hrs by Hoechst 33342 staining based high content imaging fluorescence microscopic analysis; format: functional; details: dose 1-10 µM; procedure, shortened: as §5
[10] = test system: DU-145; experiment: Antiproliferative activity against human DU-145 cells assessed as reduction in cell viability incubated for 72 hrs in serum deprivation condition by MTT assay; format: functional, cell-based; details: DU-145, 72 h
Procedure, shortened: (§6)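 Cells seeded at 1 × 10^3 (DU145, PC-3), 6 × 10^3 (LNCaP), 2 × 10^3 (PWR-1E) or 4.5 × 10^3 (RWPE-1) per well and left to adhere 24 h. CBD (0–100 μM) then given for 72 h in serum-free medium. MTT added for 3 h at 37 °C, formazan dissolved in DMSO, absorbance read at 570 nm. Viability is % of vehicle; IC50 by nonlinear regression; at least three independent experiments.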

[11] = test system: LNCaP; experiment: Antiproliferative activity against human LNCaP cells assessed as reduction in cell viability incubated for 72 hrs in serum deprivation condition by MTT assay; format: functional, cell-based; procedure, shortened: as §6
[12] = test system: DU-145; experiment: Antiproliferative activity against human DU-145 cells assessed as reduction in cell viability incubated for 72 hrs in presence of capsazepine by MTT assay; format: functional, cell-based; procedure, shortened: as §2
[13] = test system: PC-3; experiment: Induction of cell cycle arrest in human PC-3 cells assessed as arrest in G1/S phase by measuring reduction in cyclin D3 protein expression at IC50 concentration incubated for 48 hrs by Western blotting analysis relative to control; format: functional, cell-based; procedure, shortened: as §4
[14] = molecular target: Serine/threonine-protein kinase AKT (Homo sapiens) (UniProt P31751+Q9Y243+P31749); experiment: Inhibition of AKT phosphorylation in human PC-3 cells at IC50 concentration incubated for 48 hrs by Western blot analysis; format: cell-based
Procedure, shortened: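 Cells seeded at 5 × 10^4 per well and treated 48 h with an IC50 dose of CBD in DU145 or PC-3. Lysed in ice-cold RIPA with protease/phosphatase inhibitor. 40 μg protein per lane on SDS-PAGE, then PVDF. Probed overnight at 4 °C for phospho-AKT and total AKT, HRP detection. Densitometry normalised to loading control, then to vehicle. Mean ± SD, ≥3 experiments, t-test.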

[15] = test system: DU-145; experiment: Antiproliferative activity against human DU-145 cells assessed as reduction in cell viability incubated for 72 hrs in presence of 10% FBS by MTT assay; format: functional, cell-based; details: DU-145, 72 h; procedure, shortened: as §1
[16] = test system: PC-3; experiment: Induction of apoptosis in human PC-3 cells assessed as early apoptotic cells at 1 to 10 uM incubated for 72 hrs by YO-PRO and propidium iodide staining based high content imaging fluorescence microscopic analysis; format: functional, cell-based; details: dose 1-10 µM; procedure, shortened: as §5
[17] = test system: DU-145; experiment: Inhibition of cell invasion in human DU-145 cells incubated for 48 hrs by crystal violet staining based microscopic analysis; format: functional
[18] = test system: PC-3; experiment: Antiproliferative activity against human PC-3 cells assessed as reduction in cell viability incubated for 72 hrs in presence of 10% FBS by MTT assay; format: functional, cell-based; details: PC-3, 72 h; procedure, shortened: as §1
[19] = test system: PC-3; experiment: Antiproliferative activity against human PC-3 cells assessed as reduction in cell viability incubated for 72 hrs in presence of SR141716 by MTT assay; format: functional, cell-based; procedure, shortened: as §2
[20] = test system: DU-145; experiment: Antiproliferative activity against human DU-145 cells assessed as reduction in cell viability incubated for 72 hrs in presence of LPI by MTT assay; format: functional, cell-based; procedure, shortened: as §2
[21] = test system: PC-3; experiment: Induction of cell death in human PC-3 cells assessed as reduction in cell nucleus circularity at 1 to 10 uM measured after 72 hrs by Hoechst 33342 staining based high content imaging fluorescence microscopic analysis; format: functional; details: dose 1-10 µM; procedure, shortened: as §5
[22] = test system: DU-145; experiment: Induction of cell cycle arrest in human DU-145 cells assessed as arrest in G1/S phase by measuring reduction in CDK4 protein expression at IC50 concentration incubated for 48 hrs by Western blotting analysis; format: functional, cell-based; procedure, shortened: as §4
[23] = test system: PC-3; experiment: Antiproliferative activity against human PC-3 cells assessed as reduction in cell viability incubated for 72 hrs in presence of SR144528 by MTT assay; format: functional, cell-based; procedure, shortened: as §2
[24] = test system: PC-3; experiment: Inhibition of cell invasion in human PC-3 cells incubated for 48 hrs by crystal violet staining based microscopic analysis relative to control; format: functional
[25] = test system: PC-3; experiment: Antiproliferative activity against human PC-3 cells assessed as reduction in cell count at IC50 concentration incubated for 48 hrs by flow cytometry analysis; format: functional, cell-based; procedure, shortened: as §3
[26] = Cytotoxicity against human PWR-1E cells assessed as cell viability incubated for 72 hrs in serum deprivation condition by MTT assay; format: toxicity, cell-based; procedure, shortened: as §6
[27] = test system: DU-145; experiment: Induction of apoptosis in human DU-145 cells assessed as late apoptotic cells at 1 to 10 uM incubated for 72 hrs by YO-PRO and propidium iodide staining based high content imaging fluorescence microscopic analysis; format: functional, cell-based; details: dose 1-10 µM; procedure, shortened: as §5

Sequence of Serine/threonine-protein kinase AKT (Homo sapiens) (P31749 whole entry, looked up): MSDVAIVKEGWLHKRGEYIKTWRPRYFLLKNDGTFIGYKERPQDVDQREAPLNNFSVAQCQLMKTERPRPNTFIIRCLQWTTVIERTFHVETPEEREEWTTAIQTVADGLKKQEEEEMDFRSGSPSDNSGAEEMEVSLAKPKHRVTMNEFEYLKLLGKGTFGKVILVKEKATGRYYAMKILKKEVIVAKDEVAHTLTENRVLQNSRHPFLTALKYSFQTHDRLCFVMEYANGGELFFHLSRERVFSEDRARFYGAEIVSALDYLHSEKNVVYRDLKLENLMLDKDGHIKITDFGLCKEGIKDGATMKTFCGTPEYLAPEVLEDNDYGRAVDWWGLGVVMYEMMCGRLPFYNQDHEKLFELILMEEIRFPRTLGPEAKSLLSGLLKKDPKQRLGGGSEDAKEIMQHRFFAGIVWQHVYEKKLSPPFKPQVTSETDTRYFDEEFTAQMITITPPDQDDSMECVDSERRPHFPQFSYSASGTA
Sequence of Serine/threonine-protein kinase AKT (Homo sapiens) (P31751 whole entry, looked up): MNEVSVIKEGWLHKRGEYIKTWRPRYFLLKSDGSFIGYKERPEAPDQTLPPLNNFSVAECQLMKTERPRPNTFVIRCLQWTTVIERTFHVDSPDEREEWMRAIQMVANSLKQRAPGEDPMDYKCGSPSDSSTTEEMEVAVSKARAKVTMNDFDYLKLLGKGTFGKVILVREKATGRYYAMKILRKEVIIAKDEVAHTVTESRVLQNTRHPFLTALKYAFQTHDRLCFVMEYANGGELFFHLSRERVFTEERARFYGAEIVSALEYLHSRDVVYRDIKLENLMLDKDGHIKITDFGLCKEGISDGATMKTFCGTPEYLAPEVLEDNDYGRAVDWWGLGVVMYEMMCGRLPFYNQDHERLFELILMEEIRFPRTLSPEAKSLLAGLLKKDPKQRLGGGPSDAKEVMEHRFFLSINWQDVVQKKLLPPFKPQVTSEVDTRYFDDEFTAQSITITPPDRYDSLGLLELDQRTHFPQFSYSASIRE
Sequence of Serine/threonine-protein kinase AKT (Homo sapiens) (Q9Y243 whole entry, looked up): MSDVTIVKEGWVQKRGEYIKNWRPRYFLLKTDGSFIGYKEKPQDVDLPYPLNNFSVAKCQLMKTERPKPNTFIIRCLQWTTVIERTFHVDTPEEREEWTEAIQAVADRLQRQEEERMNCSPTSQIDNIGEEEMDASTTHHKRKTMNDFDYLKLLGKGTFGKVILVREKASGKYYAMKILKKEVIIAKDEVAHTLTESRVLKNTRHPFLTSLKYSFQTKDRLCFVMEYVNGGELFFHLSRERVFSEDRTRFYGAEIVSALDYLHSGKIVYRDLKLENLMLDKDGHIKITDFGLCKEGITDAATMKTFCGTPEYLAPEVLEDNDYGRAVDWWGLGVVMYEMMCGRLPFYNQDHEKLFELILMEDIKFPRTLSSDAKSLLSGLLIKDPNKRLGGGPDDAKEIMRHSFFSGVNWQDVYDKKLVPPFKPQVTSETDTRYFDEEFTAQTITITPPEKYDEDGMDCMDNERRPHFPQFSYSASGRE

Compound: C=C(C)[C@@H]1CCC(C)=C[C@H]1c1c(O)cc(CCCCC)cc1O [CANNABIDIOL]
- Activity [1]: Toxic
- IC50 [2]: 18 µM
- Activity [3]: Active
- Activity [4]: Active
- Activity [5]: Active
- Activity [6]: inactive
- Activity [7]: Active
- Activity [8]: Active
- Activity [9]: inactive
- IC50 [10]: 1.5 µM
- IC50 [11]: 2.6 µM
- Activity [12]: Active
- Activity [13]: Active
- inhibition [14]: inactive
- IC50 [15]: 12.3 µM
- Activity [16]: inactive
- inhibition [17]: Active
- IC50 [18]: 10.5 µM
- Activity [19]: Active
- Activity [20]: Active
- Activity [21]: inactive
- Activity [22]: Active
- Activity [23]: Active
- inhibition (INH) [24]: ~30%
- Activity [25]: Active
- IC50 at 72 h [26]: 0.9 µM
- Activity [27]: inactive
